Key:
UACC-62 = experiment: Growth inhibition against human UACC-62 cells incubated for 48 hrs by sulforhodamine B assay; type: functional
OVCAR-4 = experiment: Antiproliferative activity against human OVCAR-4 cells assessed as cell growth at 0.0001 M incubated for 48 hrs by SRB assay relative to control; type: functional; conditions: read-out: Activity
SNB-19 [1] = experiment: Growth inhibition against human SNB-19 cells assessed as total growth inhibitory concentration incubated for 48 hrs by sulforhodamine B assay; type: functional
Hs-578T [2] = experiment: Antiproliferative activity against human Hs-578T cells assessed as cell growth at 0.0001 M incubated for 48 hrs by SRB assay relative to control; type: functional; conditions: read-out: Activity
In short: (§1)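 NCI-60 five-dose mode, 10^-4 to 10^-8 M in 10-fold steps. RPMI 1640, 5% FBS, 2 mM L-glutamine; 24 h preincubation, then 48 h drug exposure at 37 °C. Stocks in DMSO at 400× the top concentration, diluted in medium with gentamicin. TCA fixation, SRB staining, absorbance at 515 nm. Percent growth from time-zero (Tz), control (C) and test (Ti) readings.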

IGROV-1 [3] = experiment: Antiproliferative activity against human IGROV-1 cells assessed as cell growth at 0.0000001 M incubated for 48 hrs by SRB assay relative to control; type: functional; conditions: dose 100 nM, read-out: Activity
IGROV-1 [4] = experiment: Antiproliferative activity against human IGROV-1 cells assessed as cell growth at 0.00001 M incubated for 48 hrs by SRB assay relative to control; type: functional; conditions: read-out: Activity
MCF7 [5] = experiment: Antiproliferative activity against human MCF7 cells assessed as cell growth inhibition by measuring lethal concentration incubated for 48 hrs by sulforhodamine B assay; type: functional; conditions: read-out: LC50 (the source's name)
EKVX [6] = experiment: Antiproliferative activity against human EKVX cells assessed as cell growth at 0.00000001 M incubated for 48 hrs by SRB assay relative to control; type: functional; conditions: dose 10 nM, read-out: Activity
In short: (§2)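 NCI-60 five-dose screen (10^-4 to 10^-8 M). Cells grown in RPMI 1640 with 5% FBS and 2 mM L-glutamine, plated at 5,000-40,000 cells/well and preincubated 24 h. Drug given from DMSO stock, then 48 h at 37 °C, 5% CO2. For adherent lines, cells fixed with cold TCA, SRB-stained and read at 515 nm. Percent growth taken against time-zero and untreated control.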

HEK293 = experiment: Cytotoxicity against human HEK293 cells assessed as reduction in cell viability at 0.00001 M incubated for 48 hrs by MTT colorimetric assay relative to control; type: toxicity, cell-based; conditions: hek293, 48 h, 10 µM
SK-MEL-28 = experiment: Antiproliferative activity against human SK-MEL-28 cells assessed as cell growth at 0.0001 M incubated for 48 hrs by SRB assay relative to control; type: functional; conditions: read-out: Activity
MDA-MB-468 = experiment: Antiproliferative activity against human MDA-MB-468 cells assessed as cell growth at 0.00000001 M incubated for 48 hrs by SRB assay relative to control; type: functional; conditions: dose 10 nM, read-out: Activity
IGROV-1 [7] = experiment: Growth inhibition against human IGROV-1 cells incubated for 48 hrs by sulforhodamine B assay; type: functional
DU-145 = experiment: Growth inhibition against human DU-145 cells assessed as total growth inhibitory concentration incubated for 48 hrs by sulforhodamine B assay; type: functional
NCI-H460 = experiment: Antiproliferative activity against human NCI-H460 cells assessed as cell growth at 0.00001 M incubated for 48 hrs by SRB assay relative to control; type: functional; conditions: read-out: Activity
EKVX [8] = experiment: Antiproliferative activity against human EKVX cells assessed as cell growth at 0.0001 M incubated for 48 hrs by SRB assay relative to control; type: functional; conditions: read-out: Activity; in short: as §2
NCI-H322M = experiment: Antiproliferative activity against human NCI-H322M cells assessed as cell growth inhibition by measuring lethal concentration incubated for 48 hrs by sulforhodamine B assay; type: functional; conditions: read-out: LC50 (the source's name)
SF-539 [9] = experiment: Antiproliferative activity against human SF-539 cells assessed as cell growth at 0.0001 M incubated for 48 hrs by SRB assay relative to control; type: functional; conditions: read-out: Activity
SNB-75 = experiment: Growth inhibition against human SNB-75 cells incubated for 48 hrs by sulforhodamine B assay; type: functional
MDA-MB-435 = experiment: Antiproliferative activity against human MDA-MB-435 cells assessed as cell growth at 0.000001 M incubated for 48 hrs by SRB assay relative to control; type: functional; conditions: read-out: Activity
HOP-92 = experiment: Antiproliferative activity against human HOP-92 cells assessed as cell growth at 0.0000001 M incubated for 48 hrs by SRB assay relative to control; type: functional; conditions: dose 100 nM, read-out: Activity; in short: as §2
MCF7 [10] = experiment: Antiproliferative activity against human MCF7 cells assessed as cell growth at 0.00001 M incubated for 48 hrs by SRB assay relative to control; type: functional; conditions: read-out: Activity
HCT-15 = experiment: Antiproliferative activity against human HCT-15 cells assessed as cell growth at 0.0001 M incubated for 48 hrs by SRB assay relative to control; type: functional; conditions: read-out: Activity; in short: as §2
SNB-19 [11] = experiment: Antiproliferative activity against human SNB-19 cells assessed as cell growth at 0.0000001 M incubated for 48 hrs by SRB assay relative to control; type: functional; conditions: dose 100 nM, read-out: Activity
EKVX [12] = experiment: Growth inhibition against human EKVX cells incubated for 48 hrs by sulforhodamine B assay; type: functional
ACHN = experiment: Antiproliferative activity against human ACHN cells assessed as cell growth at 0.0000001 M incubated for 48 hrs by SRB assay relative to control; type: functional; conditions: dose 100 nM, read-out: Activity
In short: (§3)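 NCI-60 five-dose screen over 10^-4–10^-8 M (10-fold dilutions). Cells grown in RPMI 1640 with 5% FBS and 2 mM L-glutamine, seeded at 5,000–40,000 cells/well and preincubated 24 h. Drug from DMSO stock, 48 h at 37 °C, 5% CO2. Adherent cells TCA-fixed and stained with 0.4% SRB; A515 read. Percent growth = (Ti−Tz)/(C−Tz)×100, or (Ti−Tz)/Tz×100 when Ti<Tz.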

SN12C = experiment: Antiproliferative activity against human SN12C cells assessed as cell growth at 0.000001 M incubated for 48 hrs by SRB assay relative to control; type: functional; conditions: read-out: Activity
SF-539 [13] = experiment: Antiproliferative activity against human SF-539 cells assessed as cell growth at 0.00000001 M incubated for 48 hrs by SRB assay relative to control; type: functional; conditions: dose 10 nM, read-out: Activity
HOP-62 = experiment: Antiproliferative activity against human HOP-62 cells assessed as cell growth at 0.0001 M incubated for 48 hrs by SRB assay relative to control; type: functional; conditions: read-out: Activity; in short: as §2
Hs-578T [14] = experiment: Antiproliferative activity against human Hs-578T cells assessed as cell growth at 0.00001 M incubated for 48 hrs by SRB assay relative to control; type: functional; conditions: read-out: Activity; in short: as §1
MDA-MB-231 = experiment: Growth inhibition against human MDA-MB-231 cells assessed as total growth inhibitory concentration incubated for 48 hrs by sulforhodamine B assay; type: functional
SK-MEL-2 = experiment: Antiproliferative activity against human SK-MEL-2 cells assessed as cell growth at 0.00000001 M incubated for 48 hrs by SRB assay relative to control; type: functional; conditions: dose 10 nM, read-out: Activity
Malme-3M = experiment: Antiproliferative activity against human Malme-3M cells assessed as cell growth at 0.0000001 M incubated for 48 hrs by SRB assay relative to control; type: functional; conditions: dose 100 nM, read-out: Activity
A498 = experiment: Antiproliferative activity against human A498 cells assessed as cell growth at 0.00000001 M incubated for 48 hrs by SRB assay relative to control; type: functional; conditions: dose 10 nM, read-out: Activity; in short: as §3

| SMILES | GI50 (UACC-62) [nM] | growth at 100 µM (OVCAR-4) [%] | TGI (SNB-19 [1]) [nM] | growth at 100 µM (Hs-578T [2]) [%] | growth at 0.1 µM (IGROV-1 [3]) [%] | growth at 10 µM (IGROV-1 [4]) [%] | CC50 (MCF7 [5]) [nM] | growth at 0.01 µM (EKVX [6]) [%] | Activity (HEK293) [%] | growth at 100 µM (SK-MEL-28) [%] | growth at 0.01 µM (MDA-MB-468) [%] | GI50 (IGROV-1 [7]) [nM] | TGI (DU-145) [nM] | growth at 10 µM (NCI-H460) [%] | growth at 100 µM (EKVX [8]) [%] | CC50 (NCI-H322M) [nM] | growth at 100 µM (SF-539 [9]) [%] | GI50 (SNB-75) [nM] | growth at 1 µM (MDA-MB-435) [%] | growth at 0.1 µM (HOP-92) [%] | other results |
| --- | --- | --- | --- | --- | --- | --- | --- | --- | --- | --- | --- | --- | --- | --- | --- | --- | --- | --- | --- | --- | --- |
| c1ccc(Cn2cnc3ccc(-c4nc(-c5ccc6c(c5)ncn6C5CCCCC5)cn5ccnc45)cc32)cc1 | 1980 | 14 | > 100000 | 12 | 93 | 3 | > 100000 | 89 | 14.53 | 13 | 100 | 2140 | 2100 | -32 | 14 | > 100000 | -38 | 1190 | 92 | 98 | growth at 10 µM (MCF7 [10]): 2%; growth at 100 µM (HCT-15): 3%; growth at 0.1 µM (SNB-19 [11]): 103%; GI50 (EKVX [12]): 1750 nM; growth at 0.1 µM (ACHN): 97%; growth at 1 µM (SN12C): 95%; growth at 0.01 µM (SF-539 [13]): 88%; growth at 100 µM (HOP-62): 5%; growth at 10 µM (Hs-578T [14]): 1%; TGI (MDA-MB-231): 3690 nM; growth at 0.01 µM (SK-MEL-2): 94%; growth at 0.1 µM (Malme-3M): 92%; growth at 0.01 µM (A498): 95% |
| COc1ccc(-c2cn3ccnc3c(-c3ccc4ncn(C5CCCCC5)c4c3)n2)cc1 | 434 | 57 | > 100000 | -3 | 90 | 19 | > 100000 | 87 | 16.51 | 36 | 93 | 921 | > 100000 | 4 | 26 | > 100000 | -19 | 733 | 7 | 94 | growth at 10 µM (MCF7 [10]): 16%; growth at 100 µM (HCT-15): 13%; growth at 0.1 µM (SNB-19 [11]): 108%; GI50 (EKVX [12]): 3040 nM; growth at 0.1 µM (ACHN): 100%; growth at 1 µM (SN12C): 66%; growth at 0.01 µM (SF-539 [13]): 87%; growth at 100 µM (HOP-62): 8%; growth at 10 µM (Hs-578T [14]): 6%; TGI (MDA-MB-231): > 100000 nM; growth at 0.01 µM (SK-MEL-2): 96%; growth at 0.1 µM (Malme-3M): 95%; growth at 0.01 µM (A498): 100% |
